Measured values gathered from unrelated publications.
OPRK1: Kappa-type opioid receptor (OPRK1, Cavia porcellus, UniProt P41144)
HRH2: Histamine H2 receptor (HRH2, Homo sapiens, UniProt P25021)
ADRA1A: Alpha-1A adrenergic receptor (ADRA1A, Homo sapiens, UniProt P35348)

| SMILES | target | read-out | mode | technique | setting | quantity | value |
| --- | --- | --- | --- | --- | --- | --- | --- |
| Cc1cc(O)cc(C)c1C[C@H](C)C(=O)N[C@@H]1C/C=C/CC[C@@H](C(N)=O)NC(=O)[C@H](Cc2ccccc2)NC(=O)[C@H](Cc2ccccc2)NC1=O | OPRK1 | ligand displacement | – | radioligand | cell membranes | Ki | 0.635 µM |
| CCc1cccc(C)c1C[C@H](NC(=O)[C@@H](CCCNC(=N)N)NC(=O)[C@@H](N)Cc1c(C)cc(O)cc1C)C(=O)N[C@@H](CCCCN)C(N)=O | OPRK1 | ligand displacement | – | radioligand | cell membranes | Ki | 0.000961 µM |
| Cc1nccc2c1[nH]c1ccccc12 | Amine oxidase [flavin-containing] A (MAOA, Homo sapiens, UniProt P21397) | enzyme activity | inhibitor | – | – | Ki | 0.58 µM |
| CNc1nc2cc(OCCCCN3CCN(c4cccc(Cl)c4Cl)CC3)ccc2s1 | HRH2 | ligand displacement | – | radioligand | – | Ki | 0.31 µM |
| Cc1cc(O)cc(C)c1C[C@H](N)C(=O)N[C@H](CCCNC(=N)N)C(=O)N[C@@H](Cc1c(C)cccc1C(C)C)C(=O)N[C@@H](CCCCN)C(N)=O | OPRK1 | ligand displacement | – | radioligand | cell membranes | Ki | 0.000236 µM |
| OC(c1ccc(F)cc1)C(F)(F)CCN1CCC(O)(c2ccc(Cl)cc2)CC1 (racemic) | HRH2 | cell-free assay | – | radioligand | – | Ki | 4.83 µM |
| CC[C@H](C)[C@H](NC(=O)[C@H](CO)NC(=O)[C@H](CC(=O)O)NC(=O)[C@H](CC(C)C)NC(=O)[C@@H](NC(=O)[C@H](CCCCN)NC(=O)[C@H](CC(N)=O)NC(=O)[C@@H](NC(=O)[C@H](CC(=O)O)NC(=O)[C@H](CO)NC(=O)[C@@H](NC(=O)[C@H](Cc1ccccc1)NC(=O)[C@H](CO)NC(=O)CNC(=O)[C@H](CC(=O)O)NC(=O)[C@@H](NC(=O)[C@@H](N)Cc1c[nH]cn1)C(C)C)[C@@H](C)O)C(C)C)C(C)C)C(=O)N[C@@H](C)C(=O)N[C@@H](C)C(=O)N[C@@H](CCCCN)C(=O)N[C@@H](CCC(=O)O)C(=O)N[C@@H](Cc1ccc(O)cc1)C(=O)N[C@@H](CC(C)C)C(=O)N[C@@H](CCC(N)=O)C(=O)N[C@@H](Cc1c[nH]c2ccccc12)C(=O)N[C@H](C(=O)N[C@@H](CCSC)C(=O)N[C@@H](CC(N)=O)C(=O)N[C@@H](CO)C(=O)N[C@@H](CCCCN)C(=O)N[C@@H](C)C(=O)N[C@@H](CO)C(=O)NCC(=O)O)C(C)C | Glucagon-like peptide 2 receptor (GLP2R, Homo sapiens, UniProt O95838) | reporter gene | agonist | luciferase | – | EC50 | > 1 µM |
| CC[C@H](C)[C@H](NC(=O)[C@H](CCCNC(=N)N)NC(=O)[C@H](CC(C)C)NC(=O)[C@@H](N)Cc1ccccc1)C(=O)N[C@@H](CCCNC(=N)N)C(=O)N1CCC[C@H]1C(=O)N[C@@H](CCCCN)C(=O)O | ADRA1A | cell-free assay | – | radioligand | – | Ki | > 10 µM |
| CCCC[C@@H](NC(=O)[C@@H](N)Cc1c(C)cc(O)cc1C)C(=O)NCC(=O)N[C@@H](Cc1ccc(F)cc1)C(=O)N(C)CCC[C@@]1(c2ccc(F)cc2)OCc2cc(C#N)ccc21 | ADRA1A | ligand displacement | – | radioligand | – | Ki | > 10 µM |
| Nc1ncnc2c1ncn2[C@@H]1O[C@H](COP(=O)(O)OP(=O)(O)NP(=O)(O)O)[C@@H](O)[C@H]1O | lptB (Escherichia coli, UniProt P0A9V1) | ATPase activity | inhibitor | – | – | Ki | 25000 µM |
| Cc1cc(O)cc(C)c1C[C@H](N)C(=O)N[C@H](CCCNC(=N)N)C(=O)N[C@@H](Cc1c[nH]c2ccccc12)C(=O)N[C@@H](CCCCN)C(N)=O | OPRK1 | ligand displacement | – | radioligand | cell membranes | Ki | 0.0165 µM |
| Cc1cc(O)cc(C)c1C[C@H](N)C(=O)N[C@H](C)C(=O)NCC(=O)N[C@@H](Cc1ccc(Cl)cc1)C(=O)N(C)CCC[C@@]1(c2ccc(F)cc2)OCc2cc(C#N)ccc21 | ADRA1A | ligand displacement | – | radioligand | – | Ki | 4.6 µM |
| N=C(N)NCCC[C@H]1NC(=O)[C@H](Cc2ccc(O)cc2)NC(=O)[C@H](CCCCN)NC(=O)[C@H](Cc2ccccc2)NC1=O | OPRK1 | ligand displacement | – | radioligand | cell membranes | Ki | 0.0674 µM |
